Laboratory results taken from ChEMBL document CHEMBL1127799, “Derivatives of a novel cyclopeptolide. 1. Synthesis, antifungal activity, and structure-activity relationships” (1994).
≈ marks a conversion by molar mass, not a printed value.

How the values were obtained:
Format in all cases: functional
Candida albicans [1] = assay: Tested for minimum subinhibitory concentration against Candida albicans 9 (Candida albicans) at pH 6.5.
Outline: (§1)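 Malt extract broth microdilution, initial pH 6.5, inoculum 1×10^3 CFU per 0.2 mL well. Compound diluted from 0.08% stock (5% DMSO/0.2% Tween 80) to final 0.05–100 μg/mL. Macroscopic reading after 48 h, 30 °C. MSIC = lowest concentration giving visible growth inhibition in at least two of three triplicates. Vehicle-only negative controls.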

Mus musculus [2] = assay: Tested for efficacy of compound in experimental vaginal candidosis (mouse) after intraperitoneal treatment at dosage of 4 x100 mg kg e-1
Outline: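 Female NMRI mice (18–20 g; 10 per group) were hormonally conditioned and infected intravaginally with 3.5×10^4 CFU C. albicans no. 124 in 50 μL Sabouraud's glucose broth. Four doses were given by gavage or ip, at 2 h before and 2, 18 and 24 h after infection. One day after the last dose, vaginal swabs were plated on Sabouraud agar with streptomycin (0.1 mg/mL) for 48 h at 37 °C. Failed reisolation counted as cure.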

Candida albicans [3] = assay: Tested for minimum inhibitory concentration against Candida albicans 9 (Candida albicans) at pH 6.5.
Outline: (§2)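 Broth microdilution in malt extract broth, initial pH 6.5, 1×10^3 CFU per 0.2 mL well, from liquid-nitrogen-stored Sabouraud cultures. Compound from 0.08% stock in 5% DMSO/0.2% Tween 80, final 0.05–100 μg/mL. Visual reading after 48 h at 30 °C. MIC = lowest concentration with no detectable growth. Vehicle-only negative controls.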

Candida albicans [4] = assay: Tested for minimum inhibitory concentration against Candida albicans 124 (Candida albicans) at pH of 6.5.
Outline: (§3)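 Broth microdilution in malt extract broth, initial pH 4.5 or 6.5, with 1×10^3 CFU per 0.2 mL well of thawed stored cultures. Compound stocks were made in 5% DMSO/0.2% Tween 80 and diluted to final 0.05–100 μg/mL. Plates were incubated 48 h at 30 °C and read macroscopically. MIC was the lowest concentration with no detectable growth. Vehicle-only wells served as controls.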

Candida albicans [5] = assay: Tested for minimum subinhibitory concentration against Candida albicans 124 (Candida albicans) at pH 4.5.
Outline: (§4)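 Malt extract broth microdilution at initial pH 4.5, 1×10^3 CFU/0.2 mL well, final compound 0.05–100 μg/mL diluted from DMSO/Tween 80 stocks. Incubation was 48 h at 30 °C with macroscopic reading. MSIC was the lowest concentration causing visible growth inhibition in at least two of three triplicates.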

Pichia kudriavzevii [6] = assay: Tested for minimum subinhibitory concentration against Candida krusei 132 (C.k) at pH 6.5.; outline: as §1
Candida albicans [7] = assay: Tested for minimum inhibitory concentration against Candida albicans 124 (Candida albicans) at pH 6.5.; outline: as §2
Mus musculus [8] = assay: Tested for efficacy of compound in experimental systemic candidosis (mouse) after intraperitoneal treatment at dosage of 8 *50 mg kg e-1
Outline: (§5)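 Mice (female NMRI, 18–20 g; 10 per group) infected by tail-vein injection of 10⁶ CFU C. albicans no. 124. Compound was given intraperitoneally twice daily on 4 consecutive days, starting 2 h before inoculation. Efficacy was scored as survival rate up to day 9 after infection.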

Rattus norvegicus [9] = species on record: Rattus norvegicus; assay: Tested for efficacy of compound in experimental vaginal candidosis (rat) after tropical treatment at dosage of 9x 0.1% drug concentration
Outline: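 Female Wistar rats (~150 g, hormonally conditioned, 10 per group) infected intravaginally with 3.5×10^4 CFU C. albicans no. 124 in 50 μL broth. Intravaginal gel, 0.2 mL, from 2 h post-inoculation, twice daily for 4 days (nine applications). Swabs plated one day after last treatment on Sabouraud's glucose agar with streptomycin, 48 h at 37 °C. Cure = no reisolation.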

Candida albicans [10] = assay: Tested for minimum inhibitory concentration against Candida albicans 4 (Candida albicans) at pH 6.5.; outline: as §2
[11] = system: Meyerozyma guilliermondii; assay: Tested for minimum inhibitory concentration against Candida guilliermondii 80 (C.g) at pH of 6.5.; outline: as §3
[12] = system: Meyerozyma guilliermondii; assay: Tested for minimum inhibitory concentration against Candida guilliermondii 80 (C.g) at pH 6.5.; outline: as §2
Candida albicans [13] = assay: Tested for minimum inhibitory concentration against Candida albicans 9 (Candida albicans) at pH 4.5.; outline: as §3
Candida albicans [14] = assay: Tested for minimum subinhibitory concentration against Candida albicans 26 (Candida albicans) at pH 6.5.; outline: as §1
Candida albicans [15] = assay: Tested for minimum inhibitory concentration against Candida albicans 90 (Candida albicans) at pH 6.5.; outline: as §2
Candida albicans [16] = assay: Tested for minimum inhibitory concentration against Candida albicans 88 (Candida albicans) at pH 4.5.; outline: as §3
Mus musculus [17] = assay: Tested for efficacy of compound in experimental systemic candidosis (mouse) after intraperitoneal treatment at dosage of 8 *100 mg kg e-1; outline: as §5
Candida tropicalis [18] = assay: Tested for minimum inhibitory concentration against Candida tropicalis (C.t) at pH 4.5.; outline: as §3
Mus musculus [19] = species on record: Mus musculus; assay: Tested for efficacy of compound in experimental systemic candidosis (mouse) after oral treatment at dosage of 8 *200 mg kg e-1
Outline: (§6)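 Systemic candidiasis: female NMRI mice (18–20 g), 10 per group, infected by intravenous injection of 10⁶ CFU C. albicans no. 124 via lateral tail vein. Oral dosing twice daily on 4 consecutive days, starting 2 h before inoculation. Efficacy taken as survival rate up to day 9 after infection.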

[20] = system: Meyerozyma guilliermondii; assay: Tested for minimum subinhibitory concentration against Candida guilliermondii 80 (C.g) at pH 6.5.; outline: as §1
Candida albicans [21] = assay: Tested for minimum subinhibitory concentration against Candida albicans 3 (Candida albicans) at pH 4.5.; outline: as §4
Rattus norvegicus [22] = species on record: Rattus norvegicus; assay: Tested for efficacy of compound in experimental vaginal candidosis (rat) after oral treatment at dosage of 2x 150 mg kg e-1
Outline: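 Hormonally conditioned female Wistar rats (~150 g), 10 per group, given intravaginal C. albicans no. 124, 3.5×10^4 CFU in 50 μL Sabouraud's glucose broth. Oral dosing twice, 2 h before and 18 h after infection. Vaginal swabs plated on Sabouraud's glucose agar with streptomycin (0.1 mg/mL), 48 h at 37 °C. Cured when C. albicans not reisolated.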

Candida albicans [23] = assay: Tested for minimum inhibitory concentration against Candida albicans 88 (Candida albicans) at pH 6.5.; outline: as §2
Candida albicans [24] = assay: Tested for minimum subinhibitory concentration against Candida albicans 90 (Candida albicans) at pH 6.5.; outline: as §1
Pichia kudriavzevii [25] = assay: Tested for minimum inhibitory concentration against Candida krusei 132 (C.k) at pH 6.5.; outline: as §2
Mus musculus [26] = species on record: Mus musculus; assay: Tested for efficacy of compound in experimental systemic candidosis (mouse) after oral treatment at dosage of 8 *100 mg kg e-1; outline: as §6
Pichia kudriavzevii [27] = assay: Tested for minimum inhibitory concentration against Candida krusei 132 (C.k) at pH of 6.5.; outline: as §3
Candida albicans [28] = assay: Tested for minimum subinhibitory concentration against Candida albicans 90 (Candida albicans) at pH 4.5.; outline: as §4
Candida albicans [29] = assay: Tested for minimum inhibitory concentration against Candida albicans 124 (Candida albicans) at pH of 4.5.; outline: as §3
Candida tropicalis [30] = assay: Tested for minimum inhibitory concentration against Candida tropicalis 43 (C.t) at pH of 4.5.; outline: as §3
Candida tropicalis [31] = assay: Tested for minimum inhibitory concentration against Candida tropicalis 43 (C.t) at pH of 6.5.; outline: as §3

## CC[C@@H](C)[C@H]1C(=O)NCC(=O)N(C)[C@@H](C(C)C)C(=O)N[C@@H](Cc2ccc(OC)cc2)C(=O)O[C@H](C)C(=O)N2CCCC[C@H]2C(=O)N(C)[C@@H](C(C)C)C(=O)N[C@@H](C(C)C)C(=O)N(C)[C@@H](CC(=O)O)C(=O)N(C)[C@@H]([C@@H](C)CC)C(=O)N1C
Candida albicans [1]
  MSIC: 12.5 µg/mL
Mus musculus [2]
  Efficacy: 14%
Candida albicans [3]
  MIC: > 100 µg/mL
Candida albicans [4]
  MIC: 50 µg/mL (≈ 44.4 µM)
Candida albicans [5]
  MSIC: 0.4 µg/mL
Pichia kudriavzevii [6]
  MSIC: 3.12 µg/mL
Candida albicans [7]
  MIC: 50 µg/mL (≈ 44.4 µM)
Mus musculus [8]
  Efficacy: 20%
Rattus norvegicus [9]
  Efficacy: 78%
Candida albicans [10]
  MIC: 100 µg/mL (≈ 88.8 µM)
[11]
  MIC: > 100 µg/mL
[12]
  MIC: > 100 µg/mL
Candida albicans [13]
  MIC: 12.5 µg/mL (≈ 11.1 µM)
Candida albicans [14]
  MSIC: 6.25 µg/mL
Candida albicans [15]
  MIC: 100 µg/mL (≈ 88.8 µM)
Candida albicans [16]
  MIC: 12.5 µg/mL (≈ 11.1 µM)
Mus musculus [17]
  Efficacy: 100%
Candida tropicalis [18]
  MIC: 1.56 µg/mL (≈ 1.38 µM)
Mus musculus [19]
  Efficacy: 90%
[20]
  MSIC: 12.5 µg/mL
Candida albicans [21]
  MSIC: 0.78 µg/mL
Rattus norvegicus [22]
  Efficacy: 0%
Candida albicans [23]
  MIC: 100 µg/mL (≈ 88.8 µM)
Candida albicans [24]
  MSIC: 3.12 µg/mL
Pichia kudriavzevii [25]
  MIC: > 100 µg/mL
Mus musculus [26]
  Efficacy: 40%
Pichia kudriavzevii [27]
  MIC: > 100 µg/mL
Candida albicans [28]
  MSIC: 0.78 µg/mL
Candida albicans [29]
  MIC: 1.56 µg/mL (≈ 1.38 µM)
Candida tropicalis [30]
  MIC: 1.56 µg/mL (≈ 1.38 µM)
Candida tropicalis [31]
  MIC: 100 µg/mL (≈ 88.8 µM)
